In brackets after ≈: the same amount, converted by molar mass. Activity calls are given as the source filed them. The calls are words filed in the database; no cut-off is given here.
Tests used:
[1] = Toxicity against human erythrocytes assessed as hemolytic rate after 1 hr by haemolytic assay; format: cell-based, Erythrocyte; details: read-out: Activity
Procedure, shortened: (§1)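 Erythrocytes from blood banks suspended as a 2% saline suspension. Incubated 1 h with compound (50–0.419 µg/mL). Triton X (5 mg/mL) used as positive control. Absorbance read at 450 nm. ANOVA with Tukey test, p < 0.05.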

[2] = Toxicity against human erythrocytes assessed as disruption of cell membrane after 1 hr by haemolytic assay; format: cell-based, Erythrocyte; procedure, shortened: as §1
Erythrocyte = experiment: Antioxidant activity against H2O2-induced oxidative stress in human erythrocyte membrane at 12.5 to 100 uM treated for 30 mins prior to H2O2 challenge measured after 3 hrs; format: functional, cell membranes
Procedure, shortened: (§2)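 Erythrocytes from blood-bank samples, washed in saline phosphate with 1 mM NaN3 at 4 °C, plasma and white cells removed. Preincubated with compound 30 min at 37 °C, then brought to 2% haematocrit in PBS. Stress induced by H2O2 (300 μM), 3 h at 37 °C. Absorbance read at 540 nm. Mean ± S.D. of three experiments in duplicate.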

[3] = test system: Radical scavenging activity; experiment: Antioxidant activity assessed as DPPH radical scavenging activity after 30 mins; format: functional
Procedure, shortened: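 Compound (500–0.48 µg/mL) mixed with DPPH, held 30 min at 25 °C in the dark, absorbance read at 517 nm. AA% = 100 − [(ABS_T − ABS_B)×100/ABS_C], with a compound + ethanol blank and a DPPH + ethanol negative control.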

Mus musculus [4] = experiment: Acute toxicity in Swiss mouse assessed as depression at 2000 mg/kg, po administered as single dose measured during 14 days after drug exposure; format: organism-based; design: dose 2000 mg/kg, route oral; details: in vivo, 336 h
Procedure, shortened: (§3)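 Female Swiss mice (eight weeks old, specific pathogen-free, kept at 22 °C with food and water ad libitum, acclimatised five days) were tested under OECD Test Guideline 423. Each received a single dose by oral gavage, n = 3. The starting dose came from the ICCVAM prediction model using 3T3 neutral red uptake IC50. Animals were observed individually during the first 30 min and periodically over 24 h, especially the first 4 h, then daily for 14 days.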

Mus musculus [5] = experiment: Acute toxicity in Swiss mouse assessed as agitation at 2000 mg/kg, po administered as single dose measured during 14 days after drug exposure; format: organism-based; design: dose 2000 mg/kg, route oral; details: in vivo, 336 h; procedure, shortened: as §3
Mus musculus [6] = experiment: Acute toxicity in Swiss mouse assessed as animal's death at 2000 mg/kg, po administered as single dose measured during 14 days after drug exposure; format: organism-based; design: dose 2000 mg/kg, route oral; details: in vivo, 336 h; procedure, shortened: as §3
[7] = Acute toxicity in po dosed Swiss mouse administered as single dose measured for 14 days after drug exposure; format: organism-based; details: in vivo; procedure, shortened: as §3
[8] = Genotoxicity in human T lymphocytes assessed as proportion of cells with DNA damage at 100 uM after 1 hr by comet assay (reference value: 10%); format: toxicity, cell-based; details: t-cell
[9] = Genotoxicity in human T lymphocytes assessed as proportion of cells with DNA damage at 50 uM after 1 hr by comet assay (reference value: 10%); format: toxicity, cell-based; details: t-cell
[10] = Genotoxicity in human T lymphocytes assessed as proportion of cells with DNA damage at 25 uM after 1 hr by comet assay (reference value: 10%); format: toxicity, cell-based; details: t-cell
[11] = Genotoxicity in human T lymphocytes assessed as proportion of cells without DNA damage at 100 uM after 1 hr by comet assay (reference value: 90%); format: toxicity, cell-based; details: t-cell
[12] = Genotoxicity in human T lymphocytes assessed as proportion of cells without DNA damage at 50 uM after 1 hr by comet assay (reference value: 90%); format: toxicity, cell-based; details: t-cell
[13] = Genotoxicity in human T lymphocytes assessed as proportion of cells without DNA damage at 25 uM after 1 hr by comet assay (reference value: 90%); format: toxicity, cell-based; details: t-cell
[14] = Myelosuppressive activity against Swiss mouse CFU-GM cells assessed as inhibition of cell growth and differentiation after 7 days; format: cell-based; details: 168 h
Procedure, shortened: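 Swiss mouse bone marrow cells (1×10^5) in agar with 2× DMEM, mouse GM-CSF and bovine serum. Ethanolic compound solutions (534–4.17 μM) added, medium-only negative control. Incubated seven days, then CFU-GM colonies counted under 32× magnification. ANOVA.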

[15] = Toxicity against human erythrocytes assessed as hemolytic potential after 1 hr by haemolytic assay; format: cell-based, Erythrocyte; details: read-out: Activity; procedure, shortened: as §1
[16] = Pro-oxidant activity in H2O2-stimulated human erythrocyte membrane assessed as increase in hemolysis at >35 uM treated for 30 mins prior to H2O2 challenge measured after 3 hrs; format: ADME, cell-based; procedure, shortened: as §2

SMILES | hemolysis at 1 h [1] [%] | IC50 at 1 hr [2] [µg/mL] | Activity (Erythrocyte) | Activity [3] | Activity (Mus musculus [4]) | Activity (Mus musculus [5]) | Activity (Mus musculus [6]) | LD50 at 336 h [7] [mg/kg] | Activity [8] [%] | Activity [9] [%] | Activity [10] [%] | Activity [11] [%] | Activity [12] [%] | Activity [13] [%] | IC50 [14] [µM] | hemolysis at 1 h [15] [%] | Activity [16]
CC(C)=CCC/C(C)=C/CNc1ccccc1 | < 5 | < 0.419 | Active | Active |  |  |  |  |  |  |  |  |  |  |  |  | 
CC(C)=CCC/C(C)=C/CN(c1ccc(O)cc1)S(C)(=O)=O | < 5 | < 0.419 | Active |  |  |  |  |  |  |  |  |  |  |  |  |  | 
CC(C)=CCC/C(C)=C/CNc1ccc(O)cc1 | < 5 | < 0.419 | Active | Active | Toxic | Toxic | Non-toxic | > 2000 | 30 | 28 | 22 | 70 | 72 | 78 | 460 |  | 
CC(C)=CCC/C(C)=C/CNc1cc(C)nn1C | > 5 | 1.76 (≈ 7.11 µM) |  | Active |  |  |  |  |  |  |  |  |  |  |  | 75 | Toxic
CC(C)=CCC/C(C)=C/CNc1ccc2c(c1)OCO2 | < 5 | 18.3 (≈ 67.1 µM) | Active | Active |  |  |  |  |  |  |  |  |  |  |  |  | 
